Assay results taken from ChEMBL document CHEMBL1152476, “Synthesis and in vitro cytotoxicity of 9-anilinoacridines bearing N-mustard residue on both anilino and acridine rings” (Eur J Med Chem, 2009).

Tests used:
[1] = test system: CCRF-CEM; test: Cytotoxicity against human CCRF-CEM cells after 72 hrs by XTT-tetrazolium assay; type: functional, cell-based
Summary of the method: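 CCRF-CEM human T-cell acute lymphocytic leukemia cells exposed for 72 h to six or seven concentrations per compound. Phenazine methosulfate–XTT was then added for 6 h at 37 °C, and absorbance was read at 450 and 630 nm. IC50 was derived from the dose–effect relationship by median–effect plot analysis.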

[2] = test system: CCRF-CEM; test: Ratio of AHMA IC50 to compound IC50 against human CCRF-CEM cells; type: functional
Summary of the method: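 Ratio of AHMA IC50 to test compound IC50, both from the same 72 h CCRF-CEM XTT assay. Six or seven concentrations per drug were tested, and each IC50 came from a median–effect analysis of the dose–effect relationship.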

[3] = test system: CCRF-CEM; test: Antitumor activity in human CCRF-CEM cells xenografted mouse at 2 mg/kg, iv qd for 3 days; type: functional, organism-based; design: dose 2 mg/kg
Summary of the method: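 Mice received intravenous injection at 2 mg/kg, once daily ×3 (QD×3), in a DMSO/Tween 80/normal saline vehicle.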

[4] = Solubility in dimethyl sulfoxide; type: physicochemical
[5] = Solubility in Tween 80; type: physicochemical
[6] = Solubility in normal saline; type: physicochemical; settings: buffer

ClCCN(CCCl)CCOc1cccc(Nc2c3ccccc3nc3ccccc23)c1
IC50 [1]: 86 nM
Ratio IC50 [2]: 30
Activity [3]: Toxic
solubility [4]: Insoluble
solubility [5]: Insoluble
solubility [6]: Insoluble

ClCCN(CCCl)CCCCOc1ccc(Nc2c3ccccc3nc3c(OCCN(CCCl)CCCl)cccc23)cc1
IC50 [1]: 21 nM
Ratio IC50 [2]: 30
Activity [3]: Toxic
solubility [4]: Insoluble
solubility [5]: Insoluble
solubility [6]: Insoluble

COc1cc(N)cc(Nc2c3ccccc3nc3c(OCCN(CCCl)CCCl)cccc23)c1
IC50 [1]: 6.7 nM
Ratio IC50 [2]: 30
Activity [3]: Toxic
solubility [4]: Insoluble
solubility [5]: Insoluble
solubility [6]: Insoluble

CC(=O)O[C@H]1C(=O)[C@@]2(C)[C@H]([C@H](OC(=O)c3ccccc3)[C@]3(O)C[C@H](OC(=O)[C@H](O)[C@@H](NC(=O)c4ccccc4)c4ccccc4)C(C)=C1C3(C)C)[C@]1(OC(C)=O)CO[C@@H]1C[C@@H]2O
Activity [3]: Toxic

ClCCN(CCCl)CCCCOc1ccc(Nc2c3ccccc3nc3ccccc23)cc1
IC50 [1]: 56 nM
Ratio IC50 [2]: 30
Activity [3]: Toxic
solubility [4]: Insoluble
solubility [5]: Insoluble
solubility [6]: Insoluble

COc1cc(N)cc(Nc2c3ccccc3nc3c(OCCCCN(CCCl)CCCl)cccc23)c1
Ratio IC50 [2]: 30
Activity [3]: Toxic
solubility [4]: Insoluble
solubility [5]: Insoluble
solubility [6]: Insoluble

ClCCN(CCCl)CCOc1ccc(Nc2c3ccccc3nc3ccccc23)cc1
Ratio IC50 [2]: 30
Activity [3]: Toxic
solubility [4]: Insoluble
solubility [5]: Insoluble
solubility [6]: Insoluble

ClCCN(CCCl)CCOc1cccc(Nc2c3ccccc3nc3c(OCCN(CCCl)CCCl)cccc23)c1
IC50 [1]: 17 nM
Ratio IC50 [2]: 30
Activity [3]: Toxic
solubility [4]: Insoluble
solubility [5]: Insoluble
solubility [6]: Insoluble

ClCCN(CCCl)CCCCOc1cccc(Nc2c3ccccc3nc3ccccc23)c1
IC50 [1]: 392 nM
Ratio IC50 [2]: 30
Activity [3]: Toxic
solubility [4]: Insoluble
solubility [5]: Insoluble
solubility [6]: Insoluble

ClCCN(CCCl)CCCCOc1cccc2c(Nc3ccc(OCCN(CCCl)CCCl)cc3)c3ccccc3nc12
IC50 [1]: 1.3 nM
Ratio IC50 [2]: 30
Activity [3]: Toxic
solubility [4]: Insoluble
solubility [5]: Insoluble
solubility [6]: Insoluble

ClCCN(CCCl)CCOc1ccc(Nc2c3ccccc3nc3c(OCCN(CCCl)CCCl)cccc23)cc1
IC50 [1]: 14.2 nM
Ratio IC50 [2]: 30
Activity [3]: Toxic
solubility [4]: Insoluble
solubility [5]: Insoluble
solubility [6]: Insoluble

ClCCN(CCCl)CCCCOc1cccc(Nc2c3ccccc3nc3c(OCCN(CCCl)CCCl)cccc23)c1
IC50 [1]: 6 nM
Ratio IC50 [2]: 30
Activity [3]: Toxic
solubility [4]: Insoluble
solubility [5]: Insoluble
solubility [6]: Insoluble
